Hits are enriched below; roughly 1.5% of the tested compounds scored in any of these assays.
TPT1 inhibitor – Candida albicans TPT1 enzyme inhibitors, primary screen, biochemical, fluorescence polarization. tRNA 2'-phosphotransferase TPT1 (Candida albicans SC5314). recombinant caTPT1, FP RNA substrate dephosphorylation. inhibition, % at 5 µM. 300,000 compounds, 0.81% hits;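 active = inhibition above the mean of all tested compounds plus 3 SD, set per screening campaign, cut at about 24% in these data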;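 also: plate controls were DMSO alone for no effect and ferristatin control at 100 nM for full effect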
Rpn11 inh – Rpn11 (PSMD14) deubiquitinase inhibitors, primary screen, biochemical, fluorescence polarization, uHTS; 26S proteasome non-ATPase regulatory subunit 14 (Homo sapiens), O00487; human 26S proteasome, Ub4-pepOG fluorescence polarization; 20S core pre-blocked with epoxomicin; calls only at 20 µM; 360,000 compounds, 0.59% hits;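 active = inhibition at 20 µM, scaled to each plate's controls, above about 33%, limit read from the data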
HNF4A DNA FP – change in binding of human HNF4A to DNA, primary screen, biochemical, fluorescence polarization, FITC-DNA; 1 h; activity change, % at 10 µM; 360,000 compounds, 0.3% hits; AID 1224865, 2016; in the data active = activity change above about 30%, passing the limit was not always enough
CSN inh – inhibitors of CSN-mediated cullin deneddylation, primary screen, biochemical, fluorescence polarization, uHTS. COP9 signalosome complex subunit 5 (Homo sapiens), Q92905. Purified CSN, SCF-Nedd8-OG deneddylation. inhibition, % at 12.5 µM. 360,000 compounds, 0.38% hits;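 active = pattern-corrected inhibition above about 35%, with an unprinted fluorescence ratio check between 0.5 and 1.5, limit read from the data, passing the limit was not always enough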;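 also: 0% = enzyme with substrate and 100% = substrate without enzyme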
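Assay system: Purified human Csn5 enzyme expressed in HEK293T cells | Amount: Enzyme 0.24 nM | Measured by: Fluorescence polarization readout | Medium: Tris/NaCl/DTT buffer, pH 7.5 | Compound dosing: One concentration, 12.5 µM, 0.25% DMSO | Times: 90 min incubation of compound, enzyme and substrate at room temperature | Control set: no-enzyme wells high, enzyme-with-substrate wells low | Read-out: % inhibition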
Rpn11 inh conf – Rpn11 (PSMD14) deubiquitinase inhibitors, confirmation, biochemical, fluorescence polarization, single concentration; shares compounds with Rpn11 inh; purified human 26S proteasome, Ub4-pepOG fluorescence polarization; proteasome pretreated with epoxomicin; inhibition, % at 20 µM; 1,900 compounds, 29% hits; AID 602318, 2012
MMP-2 counter – MMP-2 enzyme inhibition, confirmation, counter-screen for RPN11 inhibitor project, biochemical, fluorescence, single concentration | shares compounds with Rpn11 inh | recombinant MMP-2, FRET peptide cleavage fluorescence | inhibition, % at 20 µM | 1,900 compounds, 4% hits | AID 602330, 2012;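 also: human MMP-2 activated beforehand with APMA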
Thrombin FP – bovine thrombin protease inhibition, confirmation, counter-screen for Rpn11 inhibitor project, biochemical, fluorescence polarization, single concentration. shares compounds with Rpn11 inh. bovine thrombin cleavage of Ub4-pepOG. inhibition, % at 20 µM. 1,900 compounds, 13% hits;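 active = mean inhibition at least 40% at 20 µM, or signal 3 deviations below plate average, so some actives read negative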;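 also: plate controls were thrombin with DMSO for no effect and buffer wells lacking thrombin for full effect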
Target sequence (P00735 whole entry, looked up): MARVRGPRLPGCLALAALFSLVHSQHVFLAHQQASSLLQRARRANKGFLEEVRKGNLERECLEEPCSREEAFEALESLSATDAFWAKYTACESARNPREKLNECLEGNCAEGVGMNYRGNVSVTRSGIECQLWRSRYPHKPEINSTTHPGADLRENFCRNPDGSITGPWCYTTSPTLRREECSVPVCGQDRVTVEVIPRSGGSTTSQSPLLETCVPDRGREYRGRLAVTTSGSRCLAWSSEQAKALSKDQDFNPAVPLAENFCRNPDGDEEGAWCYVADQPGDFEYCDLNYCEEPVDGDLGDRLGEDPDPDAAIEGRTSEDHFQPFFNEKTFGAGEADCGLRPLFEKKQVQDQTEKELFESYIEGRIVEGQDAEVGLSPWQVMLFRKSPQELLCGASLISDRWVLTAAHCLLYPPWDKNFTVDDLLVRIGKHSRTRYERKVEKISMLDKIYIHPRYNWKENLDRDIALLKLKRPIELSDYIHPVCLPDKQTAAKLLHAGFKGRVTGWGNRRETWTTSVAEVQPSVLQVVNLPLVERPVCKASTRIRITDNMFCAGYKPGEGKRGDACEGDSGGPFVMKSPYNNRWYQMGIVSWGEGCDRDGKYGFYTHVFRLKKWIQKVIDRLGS
* = called active by the depositor; i = inactive; x = not tested or not shown; + = active, no number. Rule as the data show it, unless noted: active = inhibition above about 40%; inactive = the rest.

SMILES	TPT1 inhibitor	Rpn11 inh	HNF4A DNA FP	CSN inh	Rpn11 inh conf	MMP-2 counter	Thrombin FP
Oc1c(CN2CCOCC2)cc(CN2CCOCC2)cc1CN1CCOCC1	x	+	0.1	2.5	3.0	-18.8	2.6
O=C(CN1CCCN(S(=O)(=O)c2ccc(F)cc2)CC1)Nc1cccc(F)c1	-0.9	i	-0.9	4.0	x	x	x
CS(=O)(=O)N1N=C(c2ccccc2)CC1c1ccc2c(c1)OCO2 (centres undefined)	3.2	x	155.7	157.7	x	x	x
Nc1nc2ccccc2n1C(=O)c1ccco1	x	+	12.3	-2.4	-4.7	-36.7	-13.9
CN(C)c1ccc(C=C2C(=O)OC(C)(C)OC2=O)cc1	6.5	i	5.4	-1.7	x	x	x
S=c1[nH]nc(-c2cc(-c3ccccc3)n[nH]2)n1/N=C/c1cccc(Cl)c1	1.5	+	-22.0	69.5	156.6*	19.3	81.5*
CN(CCC#N)C(=O)COC(=O)c1c2c(nc3ccccc13)/C(=C/c1ccco1)CC2	20.2	+	-11.0	44.7	44.8*	29.7	25.4
Oc1cc(O)c(CN2CCOCC2)cc1CN1CCOCC1	x	i	-0.6	2.5	x	x	x
COc1cc(C=C(c2nc3ccccc3s2)c2nc3ccccc3s2)ccc1O	10.8	+	-3.1	13.7	4.8	-27.7	3.7
COCCCNC(=O)CSc1nc2cc(S(=O)(=O)N3CCCCC3)ccc2o1	1.9	i	-2.6	-3.7	x	x	x
Cc1ccccc1CC(=O)Nc1ccc(C(=O)N2CCCC2)cc1	-5.0	+	13.3	0.4	3.1	-27.8	-11.9
FC(F)(F)c1nc(N2CCN(c3ccccc3)CC2)nc2c1CCCCC2	5.6	+	3.3	-1.7	-10.7	-30.1	-11.6
CCOc1ccc(NC(=O)CN(C)C(=O)CCCc2c[nH]c3ccccc23)cc1OCC	2.7	i	3.7	0.8	x	x	x
CCCCC(=O)c1c(O)c2ccccc2oc1=O	-2.8	i	-1.0	2.2	x	x	x
CC(=O)Nc1sc(N/N=C/c2ccccc2)nc1-c1ccc(C)cc1	0.1	i	-3.2	1.4	x	x	x
COc1cc(/C=N/NC(=O)c2ccc(O)cc2)ccc1OCC(=O)Nc1cccc([N+](=O)[O-])c1	0.9	+	6.3	16.0	8.9	-18.2	-3.2
NC(=O)COc1ccc(/C=N\NC(=O)c2ccc(-c3ccccc3)cc2)cc1	-2.0	+	5.3	27.0	3.0	-10.2	-1.8
O=C(Nc1nc(-c2ccco2)cs1)c1ccccc1	19.7	+	12.4	7.7	-3.5	11.0	-11.4
O=C(CCCn1c(=S)[nH]c2ccccc2c1=O)N1CCN(c2cccc(Cl)c2)CC1	-0.6	+	-2.6	9.0	64.3*	64.7*	4.4
COc1ccc(CN2CCNC(=O)C2CC(=O)N2CCCN(C(C)=O)CC2)cc1OC (centres undefined)	1.1	i	1.0	-1.5	x	x	x
O=C(C[n+]1cccc2ccccc21)c1ccccc1	10.6	x	3.5	-7.6	x	x	x
Cc1ccc(-n2c(-c3ccco3)nc3nc4ccccc4nc32)cc1	-1.5	+	7.5	15.2	42.9*	-9.1	-15.2
CCCCC(C(=O)NC1CCCC1)N(C(=O)c1snc(C(N)=O)c1N)c1ccc(C)cc1 (centres undefined)	-2.3	i	-0.2	6.4	x	x	x
O=C(/C=C/c1cccc(C(F)(F)F)c1)OCC(=O)N1CCN(c2ccccc2)CC1	x	i	6.8	-0.1	x	x	x
Cc1cccc2c1c1ccc3c(c1n2C)C(=O)C=CC3=O	x	+	18.3	12.4	12.4	-1.4	11.5
SMILES	TPT1 inhibitor	Rpn11 inh	HNF4A DNA FP	CSN inh	Rpn11 inh conf	MMP-2 counter	Thrombin FP
CCOC(=O)c1c(NC(=O)CN2CCCc3ccccc32)sc(C)c1C	-1.3	i	3.5	-7.4	x	x	x
O=C(N/N=C/c1cccc([N+](=O)[O-])c1)c1ccc(Br)cc1	0.5	+	6.7	11.8	17.0	41.0*	1.2
Cc1ccc(CNc2oc(-c3ccco3)nc2S(=O)(=O)c2ccccc2)cc1	1.4	+	3.4	4.6	7.1	20.3	0.4
O=C(c1ccco1)N1CCN(C(=O)c2cc(-c3ccncc3)nc3ccc(Br)cc23)CC1	12.6	+	20.7	14.9	-16.3	-2.7	0.1
CC12C=CC(=O)C=C1CCC1C2C(O)CC2(C)C1CCC2(O)C(=O)CO (centres undefined)	x	i	-4.6	2.2	x	x	x
CCCCCCCC[n+]1cccc(C(=O)N(CC)CC)c1	-1.2	i	-0.6	-1.5	x	x	x
COc1cc(/C=C/c2cc(C(=O)O)c3ccccc3n2)cc(OC)c1O	-0.1	i	0.0	-3.4	x	x	x
CSc1ccc(/C=C2\C(=N)N3N=C(CC(=O)N4CCCCC4)SC3=NC2=O)cc1	11.6	+	17.2	2.4	30.3	12.5	10.6
CSc1ccc(/C=C2\C(=N)N3N=C(CC(=O)N4CCOCC4)SC3=NC2=O)cc1	4.5	i	3.1	2.5	x	x	x
O=C(OCC(=O)c1ccc(Cl)s1)c1cncc(Br)c1	x	i	4.3	5.2	x	x	x
Cn1c(CO)cnc1SCc1ccc(Cl)cc1	0.7	+	-2.6	5.0	-11.8	-47.1	-6.5
NS(=O)(=O)c1ccc(NC(=O)Nc2ccccc2)cc1	-3.7	+	-2.9	0.9	-14.2	-11.4	-30.9
CC1CC(C)CN(C(=O)CNC(=O)c2ccc3ccccc3c2)C1 (centres undefined)	0.2	i	0.7	2.7	x	x	x
CS(=O)(=O)c1ccc(Cl)c(NC(=O)CSC(=S)N2CCCC2)c1	-0.2	i	-1.9	-2.0	x	x	x
CCN(CC(=O)Nc1ccc(OC)cc1)CC(=O)Nc1ccc(Br)cc1F	2.3	i	-2.7	2.9	x	x	x
CC(NC(=O)C12CC3CC(CC(C3)C1)C2)C(=O)N/N=C/C1=C(N2CCOCC2)C(=C\c2cccc([N+](=O)[O-])c2)/CC1 (centres undefined)	-3.7	i	0.9	3.5	x	x	x
Cc1cc(Cl)ccc1N(CC(=O)N(C)Cc1ccccc1)S(C)(=O)=O	x	i	3.3	-2.5	x	x	x
O=C(Nc1ccc(S(=O)(=O)Nc2ccccc2)cc1)C1COc2ccccc2O1 (centres undefined)	-0.5	+	19.4	4.8	-7.5	0.1	-4.1
N#C/C(=C/C1=C(N2CCOCC2)C(=C/c2ccc(Cl)cc2Cl)/CC1)C(=O)Nc1ccccc1F	x	+	26.5	31.8	18.0	-25.4	0.3

Screening data as filed in PubChem.
